# Experiments:
# Mus musculus [1] = test: Maximal electroshock seizures was determined for the inhibition of hind limb tonus in mouse by 1 hr after po dose; assay type: functional; conditions: Hindlimb
# Summary of the method: (§1)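 Oral dosing, with seizures assessed 1 h later. The endpoint is inhibition of hind limb tonus, expressed as ED50 in mg/kg po.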
# Mus musculus [2] = test: Maximal metrazole seizures was determined for the inhibition of hind limb tonus in mouse 1 hr after po dosing; assay type: functional; conditions: Hindlimb; summary of the method: as §1
# [3] = Tested for the neurotoxicity in mouse rotarod test was reported 1 hr after po dosing; assay type: toxicity, organism-based; conditions: in vivo
# Summary of the method: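 Trained mice were placed on a rotating rod 1 h after oral dosing. TD50 (mg/kg) is the dose at which 50% of animals fall off the rod, reported with its range.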
# Rattus norvegicus = test: Maximal electroshock seizures determined for the inhibition of hind limb tonus in rat 1 hr after po dosing; assay type: functional; conditions: Hindlimb; summary of the method: as §1
# [4] = Tested for the neurotoxicity in mouse rotarod test was reported 2 hr after po dosing; assay type: toxicity, organism-based; conditions: in vivo
SMILES,ED50 (Mus musculus [1]),ED50 (Mus musculus [2]),TD50 at 1 h [3],ED50 (Rattus norvegicus),TD50 at 2 h [4]
CN(C1=NCCN1)c1nnc(-c2ccccc2C(F)(F)F)s1,> 100 mg/kg,> 100 mg/kg,–,–,–
FC(F)(F)c1ccccc1-c1nnc(NC2=NCCN2)s1,> 100 mg/kg,> 100 mg/kg,–,–,–
C/N=C(\N)Nc1nnc(-c2ccccc2C(F)(F)F)s1,49 mg/kg,44 mg/kg,> 400 mg/kg,–,–
CCCC/N=C(\N)Nc1nnc(-c2ccccc2C(F)(F)F)s1,142 mg/kg,225 mg/kg,–,–,–
N=C(N)Nc1nnc(-c2ccccc2C(F)(F)F)s1,27 mg/kg,45 mg/kg,384 mg/kg,22 mg/kg,–
CN(C)CCC/N=C(\N)Nc1nnc(-c2ccccc2C(F)(F)F)s1,> 100 mg/kg,> 100 mg/kg,–,–,–
COCCC/N=C(\N)Nc1nnc(-c2ccccc2C(F)(F)F)s1,> 100 mg/kg,78 mg/kg,–,–,–
N=C(NCc1ccccc1)Nc1nnc(-c2ccccc2C(F)(F)F)s1,> 100 mg/kg,> 100 mg/kg,–,–,–
CN(N)c1nnc(-c2ccc(-c3ccccc3)cc2)s1,18 mg/kg,27 mg/kg,–,16 mg/kg,> 1000 mg/kg
NC(=O)N1c2ccccc2C=Cc2ccccc21 [CARBAMAZEPINE],20 mg/kg,11 mg/kg,–,4 mg/kg,–
CCC1(c2ccccc2)C(=O)NC(=O)NC1=O [PHENOBARBITAL],12 mg/kg,4 mg/kg,–,9 mg/kg,–
O=C1NC(=O)C(c2ccccc2)(c2ccccc2)N1 [PHENYTOIN],8 mg/kg,8 mg/kg,–,14 mg/kg,–

# Reference: ChEMBL document CHEMBL1123753, “Substituted 1,3,4-thiadiazoles with anticonvulsant activity. 3. Guanidines” (J Med Chem, 1987)
